This passage reports yeast fitness results from the RNAGym collection of RNA variant scans (doi:10.1126/science.aae0568).

This sample holds only a part of the variants without activity.

B1: tRNA (parent)
chain: GUUCCGUUGGCGUAAUGGUAACGCGUCUCCCUCCUAAGGAGAAGACUGCGGGUUCGAGUCCCGUACGGAACG

In this data set the parent is B1. Put plainly: yeast fitness relative to wild type (ratio to wild type); higher = fitter; tRNA-Arg(CCU), competitive growth, 37 C, YPD. The method in brief:
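Start and end populations of a pooled competition were compared by 100-nucleotide paired-end sequencing of gene amplicons. The Saccharomyces cerevisiae strains carried tRNA-Arg(CCU) gene variants at the native genomic locus, synthesised with a 3% per-site mutation rate at 69 sites, and competed in YPD at 37°C for 24 hours in six parallel replicates. Darwinian fitness relative to wild type was based on the change in genotype frequencies. Genotypes required ≥ 100 starting reads, and estimates < 0.5 were set to 0.5.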
With GUUCGGUUGGCGUAAUGGUAACACGUCUCCCUCCUAAGGAGAUGACUGCGGGUUCGAGUCCCGUGCGAAACG [C5G G23A A43U A65G G68A], the yeast fitness was not above 0.5. In the case of GUUCGGUUGGCGUAAUCGUAACGCGUCUCCCUCCUAAGGAGAAGACUGCGGGUUUGAGUCCCGUACGGAACG [C5G G17C C55U] it was not above 0.5; in that of GUUCGGUUGGCGUAAUGAUAAUGCGUCUCCCUCCUAAGGAGAAGACUGCGGGUUCGAGUCCCGUACGGAACG [C5G G18A C22U], not above 0.5; in that of GUUCGGUUGGCGUAAUAGUCACGCGUCUCCCUCCUAAGGAGAAGACUGGGGGUUCGAGUCCCGUACGGAACG [C5G G17A A20C C49G], 0.551. In the case of GUUCGGUUGGCGUAAUCGUAACGCAUCUCCCUCCUAAGGAGAAGACUGCGGGUUCGAGUCCCGUACGGAGCG [C5G G17C G25A A70G] it was not above 0.5. In the case of GUUCGGUUGGCGUAAUGGUAACGCCUCUCCCUCCUAAGGAGAAAACUGCGGGUUCGAGUCCCGUACGGAACG [C5G G25C G44A] it was not above 0.5; in that of GUUCGGUUGGCGUAAUAGUAACGCGUCUCCCUUCUACGGAGAAGACUGCGGGUUCGAGUCCCGUCCGGAACG [C5G G17A C33U A37C A65C], not above 0.5. As for GUUCGGUUGGCGUAAUGGUAACGCAUCUCCCUCCUAAGGAGCAGACUGCGGGUUCGAGUCCCGUACGAAACG [C5G G25A A42C G68A], the yeast fitness is not above 0.5.

As for GUUCGGUUGGCGUAAUAGUAACGCGUCUCCCUCCUAAGGAGAAGAGUGCGGGUUCGAGUCCCGUACGGAACG [C5G G17A C46G], the yeast fitness was 0.538.

Take GUUCGGUUGGCGUAAUGAUAACGCGUCUCCCUCCUAAGGAGAAGACUGCGGGUUAGAGUCCCGUACGGAACG [C5G G18A C55A]: the yeast fitness is not above 0.5. In the case of GUUCGGUUGGCGUAAUGGUAACGCGUCUCCCUCCUAAAGAGAAGACUGCGGGUUCGAGUCCCGUACGGUACG [C5G G38A A69U] it was 0.559; in that of GUUCGGUUGGCGUAAUGGUAACGCGUCUCCCUCCUAAGAAGAAGACUGCGGGUUCGAGUCCCGUACGGAGCG [C5G G39A A70G], 0.617; in that of GUUCGGUUGGCGUAAUGCUAACGCGCCACCCUCCUAAGGAGAAGACUGCGGGUUCGAGUCCCGUACGGAACG [C5G G18C U26C U28A], not above 0.5. In the case of GUUCGGUUGGCGUAAUCGUAACGCGUCUCCCUCCUAAGGAGAUGACUGCGGGUUCGAGUCCCGUACGGCACG [C5G G17C A43U A69C] it was 0.596; in that of GUUCGGUUGGCGUAAUGGUAACACGUCUCCCUCCUAAGGAGAAGACUGCGGGUUCGAGUUCGGUACGGAACG [C5G G23A C60U C62G], not above 0.5; in that of GUUCGGUUGGCGUAAUCGUAACGCGUCUCCCUCCUAAGGAGAAGGUUGCGGGUUCGAGUCCCGUACGGAACG [C5G G17C A45G C46U], not above 0.5. In the case of GUUCGGUUGGCGUAAUGGUAACACGUCUCCCCCCUAAGGAGAAGACUGCGGGUUCGAGUCACGUACGGAACG [C5G G23A U32C C61A] it was not above 0.5; in that of GUUCGGUUGGCGUAAUGGUAACCCGUCUCCCUCCUCAGGAGAAGACUGCGGGUUCGAGUCCCGUACGGAACG [C5G G23C A36C], not above 0.5; in that of GUUCGGUUGGCGUAAUGGUAACGCAUCUCCCUCCUAAGGAGAAGACUGCGGGUUCGAGUCCCGUACGGACCG [C5G G25A A70C], 0.758.

For the variant GUUCGGUUGGCGUAAUGGUAACGCAUCUCCCUCCUAAGGAGAAGACUGCGGGUUCGAGUCGCGUACGGAACG [C5G G25A C61G], the yeast fitness amounted to 0.564.

On to GUUCGGUUGGCGUAAUAGUAACGCGUCUCCCUCCUAAGGAGAAGACUGCGGGUUCGAGUCCAGUACGGAACG [C5G G17A C62A], for which the yeast fitness was not above 0.5.

As for GUUCGGUUGGCGUAAUGGUAACGCGUCUCCCUCCUAAGAAGAAGACUGCGGGUUCGAGUCCCGUACGGAACG [C5G G39A], the yeast fitness turned out to be 0.725.

As for GUUCGGUUGGCGUAAUGGUAACCCGUCUCCCUUCUAAGAAGACGACUGCGGGUUCGAGUCCCGUACGGAACG [C5G G23C C33U G39A A43C], the yeast fitness was not above 0.5.

Regarding GUUCGGUUGGCGUAAUAGUCACGCGUCUCCCUCCUAAAGAGAAGACUGCGGGUUCGACUCCCGUAUGGAACG [C5G G17A A20C G38A G58C C66U], the yeast fitness was not above 0.5. On to GUUCGGUUGGCGUAAUGGUAACGCCUCUCCCUCCUAAGGAGAAGACUGUGGGUUCGAGUCCCGUACGGAACG [C5G G25C C49U], for which the yeast fitness was 0.689.

GUUCGGUUGGCGUAAUGGUAACGCCUCUCCCUCCUAAGGAGAAGAGUGCGGGUUCGAGUCCCGGACGGAACG [C5G G25C C46G U64G]: the yeast fitness is not above 0.5.

Take GUUCGGUUGGCGUAAUGGUAACGCGUCUCCCUCCUAAGAAGAAGACUGGGGGUUUGUGUCCCGUACGGAACG [C5G G39A C49G C55U A57U]: the yeast fitness is not above 0.5. In the case of GUUCGGUUGGCGUAAUCGUAACGCAUCUCCCUCCUAAGGCGAAGACUGCGGGUUCGAGACCCGUACGGAACG [C5G G17C G25A A40C U59A] it was 0.54; in that of GUUCGGUUGGCGUAAUGGUAACGCGUCUCCCUCCUAAGAAGAAGACUGUGGGUUCGAGUCCCGUACGGAACG [C5G G39A C49U], 0.524; in that of GUUCGGUUGGCGUAAUCGUAACGCGUCUCCCUCCUAAGGAGAAGACUGCAGGUUCGAGUCCCGUUCGGAACG [C5G G17C G50A A65U], not above 0.5. In the case of GUUCGGUUGGCGUAAUGGUAACCCGUCUCCGUCCUAAGGAGAAGACUGCGGGUUCGAGUACCGUACGGAUCG [C5G G23C C31G C60A A70U] it was not above 0.5; in that of GUUCGGUUGGCGUAAUGGUAACGCGUCUCCCUCCUAAAGAGAAGACUGCGGGUUCGAGUCCCGUACGGAACG [C5G G38A], 0.729.

Turning to GUUCGGUUGGCGUAAUGGUAACGCAUCUCCCUCCUAAGGAGAAGACUACGGGUUCGAGUCCCGUACGGAACG [C5G G25A G48A], the yeast fitness was 0.724.

Take GUUCGGUUGGCGUAAUGGUAACGCAUCUCCCUCCUAAGGAGAAGACUACGGGUUCGAGUCGCGUACGGAACG [C5G G25A G48A C61G]: the yeast fitness was not above 0.5.

As for GUUCGGUUGGCGUAAUCGUAACGCGUCUCCCUCCUAAGGAGAAGACUGCGGGUUCGAGUCCCAUGCGGAACG [C5G G17C G63A A65G], the yeast fitness is not above 0.5. In the case of GUUCGGUUGGCGUAAUGGUAACGCAUCUCCCUCCUAAGGAGAAGACUGCGGGUUCGAGUCCCGUACGGUACG [C5G G25A A69U] it was 0.75. In the case of GUUCGGUUGGCGUAAUGGUAACCCGUCUCCCUCCUAAGGAGAAGACUGCGGGUUCGAGUCCCGUACGGAACG [C5G G23C] it was 0.695; in that of GUUCGGUUGGCGUAAUAGUCACGCGUCUCCCUCCUAAGGAGAAGACUGGGGGUUCGAGUCCCGUACGGCACG [C5G G17A A20C C49G A69C], not above 0.5.
